A selection: hits, their analogues and other compounds. The true share with any hit is near 4%.
KCNK3 inh = human KCNK3 channel inhibition, primary screen. CHO-KCNK3 thallium flux, FluxOR fluorescence; hits give low values. 0.84% of 340,000 active. B-score at 10 µM;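 active means B-score under library mean minus 4 SD, starting fluorescence ratio at most library mean plus 5 SD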;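 further: more negative B-score means stronger inhibition of thallium flux through KCNK3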
Target sequence (O14649 whole entry, looked up): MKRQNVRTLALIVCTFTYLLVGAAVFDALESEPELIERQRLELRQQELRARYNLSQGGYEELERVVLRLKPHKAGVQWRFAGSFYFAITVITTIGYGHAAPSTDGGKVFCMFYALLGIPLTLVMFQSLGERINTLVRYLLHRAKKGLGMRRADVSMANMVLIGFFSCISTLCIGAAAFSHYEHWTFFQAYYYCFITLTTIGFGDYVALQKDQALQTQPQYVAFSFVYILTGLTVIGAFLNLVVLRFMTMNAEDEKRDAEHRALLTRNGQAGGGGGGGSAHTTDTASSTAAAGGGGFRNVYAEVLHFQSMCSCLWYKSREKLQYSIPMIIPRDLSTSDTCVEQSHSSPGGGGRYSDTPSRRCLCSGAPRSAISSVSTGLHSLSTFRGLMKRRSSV
PHOSPHO1 inh = inhibitors of human PHOSPHO1 phosphatase. Q8TCT1. recombinant PHOSPHO1, absorbance phosphatase assay. inhibition, % at 13.3 µM. 1.1% of 290,000 active; in the data active means inhibition above about 60%
KCNQ1 inh = human KCNQ1 channel inhibition. B-score at 10 µM. CHO-K1 KCNQ1, FluxOR thallium flux fluorescence; hits give high values. P51787. 1.3% of 310,000 active. AID 2642;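 active means compounds whose thallium flux B-score, printed positive for inhibition, exceeds three library SD while starting fluorescence stays within three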;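 further: channel opened by potassium depolarization with thallium stimulus after 20 min compound exposure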
KCNK9 block = human KCNK9 channel inhibition; Q9NPC2; HEK293 KCNK9, FluxOR thallium flux fluorescence; hits give low values; 1.2% of 310,000 active; B-score at 10 µM;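 active means ratio B-score over 3 SD below the library mean, with starting fluorescence within 5 SD of its mean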;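 further: negative B-score means less thallium flux so channel inhibition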
hERG rescue = compounds protecting human hERG from proarrhythmic drug block. Q12809. CHO-hERG, FluxOR thallium flux, dofetilide IC70 present. activation (rescue from dofetilide block), less the hit threshold, % at 10 µM. 0.51% of 310,000 active. AID 1511;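 active means activation above the mean of controls blocked by dofetilide plus 5 SD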;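 further: thallium influx through hERG after potassium depolarization seen as dye fluorescence rise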
KCNQ1 act = potentiates or activates the human KCNQ1 potassium channel | P51787 | 0.35% of 310,000 active | CHO-K1 KCNQ1, thallium flux FluxOR fluorescence; hits give high values | B-score at 10 µM | AID 2648;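 active means fluorescence ratio B-score, a plate-corrected score, at least three library SD, with initial intensity B-score within 5 SD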
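Doses: Single concentration per compound, DMSO matched to controls | Test system: KCNQ1-transfected CHO-K1 cells | Timing: 90 min dye loading and 20 min compound exposure, both at room temperature | Measured by: Kinetic FluxOR thallium fluorescence, 10-s 1-Hz baseline, 110-s post-stimulus read | Medium: Assay buffer with matched DMSO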
* hit, by the source's call; i = inactive; . = not tested or not shown.

SMILES	KCNK3 inh	PHOSPHO1 inh	KCNQ1 inh	KCNK9 block	hERG rescue	KCNQ1 act
O=c1[nH]c2ccc(Cl)cc2c(-c2ccccc2)c1[N+](=O)[O-]	i	25	i	i	-3	i
CCOC(=O)Cc1csc(NC(=S)NC(=O)c2ccc(Cl)cc2)n1	i	8	i	i	7.3*	17*
CN(C(=O)c1cccc(NC(=O)Cc2ccc(NC(=O)C3CCN(C(=O)C4CCCC4)CC3)cc2)c1)C1CCC1	i	.	.	.	.	.
CCCCN(Cc1ccccc1)S(=O)(=O)c1ccc2c(c1)n(C)c(=O)c(=O)n2C	i	-2	i	i	-9	i
CCc1cccc(NC(=O)CSC2=NS(=O)(=O)c3ccccc32)c1	i	94*	i	i	-23	i
COC(=O)c1cc(Cn2nc(C(=O)O)c3ccccc3c2=O)oc1C	i	16	i	i	-5	i
COc1ccc(Cl)cc1-c1nc(SCC(=O)N(C)C)n[nH]1	i	-16	i	i	-11	i
CCc1nc(CN2CCCC(C(=O)c3ccc4c5c(cccc35)CC4)C2)c(C)[nH]1 (centres undefined)	i	60*	i	i	-17	i
Cc1nn(CCc2nc(-c3ccco3)cs2)c2[nH]c(=O)cc(C(F)(F)F)c12	i	77*	i	i	0	i
Cc1noc(C)c1CSc1ncnc2sc3c(c12)CCCCC3	i	-6	i	i	35*	11*
CCOc1cc(C)ccc1OCc1nnc(SCC(=O)c2cccc([N+](=O)[O-])c2)n1CC	i	88*	i	i	-9	i
CC1CCN(C(=O)CSc2ccc(-c3ccc(F)cc3)nn2)CC1	i	6	i	i	-10	i
COC(=O)C1=C(C)N=c2s/c(=C/c3ccoc3)c(=O)n2C1c1ccccc1 (centres undefined)	i	-55	9*	i	-18	i
COc1ccc2c(c1[N+](=O)[O-])CCC/C2=N/OC(=O)c1cccc2ccccc12	i	78*	i	i	-14	i
CC(C)Oc1ccc(CNC(=O)Cn2c(=O)oc3ccccc32)cc1	i	20	i	i	1	i
S=c1[nH]c2cc(-c3ccccc3)ccc2o1	i	9	i	i	45*	63*
CCc1nccn1S(=O)(=O)c1ccc2ccc(C)cc2c1	i	10	i	i	27*	28*
CC1(C)CC(NS(=O)(=O)c2ccc(Cl)cc2)CC(C)(C)N1	i	14	i	i	-3	i
O=c1c2ccccc2sn1-c1ccccc1	i	-48	i	i	6.5*	i
CN(c1ccc(C(=O)Nc2ccccc2C(F)(F)F)cc1)S(C)(=O)=O	i	-18	i	i	-10	i
COc1ccc(C(C(=O)NC(C)(C)C)N(C(=O)CCC(=O)Nc2cc(C)on2)c2cccc(F)c2)cc1 (centres undefined)	i	-7	i	i	7.1*	24*
COc1ccc2c(c1)Cc1sc(NC(=O)c3ccco3)nc1-2	i	-107	i	i	-2	i
O=C(CSc1ncnc2nc[nH]c12)Nc1ccccc1C(F)(F)F	i	79*	i	i	-7	i
CCOC(=O)c1c(-c2ccc(C)o2)csc1NC(=S)NC(=O)N(C)C	i	5	i	i	14*	39*
CC(C)OC(=O)/C(=C/c1ccc2c(c1)c1ccccc1n2C)NC(=O)c1ccccc1	i	9	i	-7.6*	-4	i
SMILES	KCNK3 inh	PHOSPHO1 inh	KCNQ1 inh	KCNK9 block	hERG rescue	KCNQ1 act
CCn1c(-c2cccc(Cl)c2)n[nH]c1=S	i	95*	i	i	0	i
CCOC(=O)Cc1csc(NC(=S)NC(=O)c2ccc([N+](=O)[O-])cc2)n1	i	-42	i	i	-9	i
CC1CCC/C(=C\Nc2ccc3c(c2)OCO3)C1=O (centres undefined)	i	81*	i	i	-11	i
COC(=O)Cc1csc(Nc2ccc(F)c(Cl)c2)n1	i	-23	i	i	-12	i
N=C(N)SCc1cn(-c2ccccc2)nc1-c1ccc(Br)cc1	-14*	19	11*	i	-27	i
COc1ccccc1C1CC(c2ccco2)=NN1c1ccccc1 (centres undefined)	i	-16	i	-7.6*	-6	i
CC(C)C1Cc2c(sc(NC(=S)NC(=O)c3ccccc3)c2C#N)CO1 (centres undefined)	i	7	i	i	-11	i
Cc1csc(Nc2ccc(Cl)cc2)n1	i	44	i	i	-15	i
NC(=O)C1CCN(C(=O)c2ccc(Oc3cc(Cl)cc(Cl)c3)o2)CC1	i	37	i	i	-10	i
CC1(C)Cc2c(sc3[nH]c(=S)n(Cc4ccco4)c(=O)c23)CO1	i	1	.	.	.	.
CCN(CC)CCCNc1nc2cc(OC)c(OC)cc2c2nc(-c3cccnc3)nn12	i	-66	11*	i	-7	i
COc1ccc(C(=O)NC(C)c2nnc(SCc3ccc(Cl)c(Cl)c3)n2C)cc1 (centres undefined)	i	82*	i	i	-2	i
CCOC(=O)CN1C(=O)Nc2ccc(Br)cc2C1c1ccccc1 (centres undefined)	i	32	i	i	-16	i
Cc1cc(=O)[nH]c2c1c(=O)[nH]n2C1CC(C)N(C)CC1C (centres undefined)	i	7	i	i	-4	i
CCOc1ccc(-c2c(=O)n(O)c3ccccc3[n+]2[O-])cc1	i	28	i	i	18*	12*
CCOC(=O)C1=C(C)N=C2SC(C)C(=O)N2C1c1ccc(OC(C)=O)c(OCC)c1 (centres undefined)	.	8	i	i	-9	i
Cc1ccc(C)c(OCc2cc(C(=O)N3CCNC(=O)C3)no2)c1	i	9	i	i	0	i
COCc1c(C(=O)N/N=C/c2c[nH]c3ccccc23)nnn1-c1nonc1N	i	24	i	i	-5	i
c1ccc(OCc2nn3c(Cn4nnc5ccccc54)nnc3s2)cc1	i	83*	i	i	-13	i
COCCNc1cnn(-c2ccccc2)c(=O)c1Cl	i	30	i	i	-1	i
Cc1ccc(-c2c(=O)n(O)c3ccccc3[n+]2[O-])cc1	i	33	i	i	-1	17*
CN(C)c1ccc(C(C(=O)NCc2ccccc2)N(Cc2cccnc2)C(=O)c2snc(C(N)=O)c2N)cc1 (centres undefined)	i	27	8*	i	-9	i
CCCN(C(=O)c1cc(S(=O)(=O)N2CCCCCC2)ccc1OC)C1CCS(=O)(=O)C1 (centres undefined)	i	.	i	i	-17	i
CC1C(c2ccccc2)C(C#N)(C#N)C2(C#N)C(=O)NC1(N)C2C (centres undefined)	i	20	i	i	-8	i

Screening results as filed in PubChem.
